Structures are written as SMILES. Activity calls are given as the source filed them. No cut-off for these calls is given here.

Assay [1] deals with T1, Glucagon-like peptide 1 receptor (Homo sapiens, UniProt P43220). Nature of the assay: Positive allosteric modulator activity at human GLP-1R expressed in PSC-HEK293 cells in presence of EC20 level of GLP1(9-36)NH2 incubated for 30 mins by HTRF cAMP assay. The class given is functional, cell-based. In short, it runs like this:
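Thaw-and-use PSC-HEK293 cells stably expressing human GLP-1R, 2000 cells/well in HBSS/20 mM HEPES/0.1% BSA with 2 mM IBMX. Enhancer format: compound dose-response plus fixed EC20 GLP1(9-36)NH2. Shift format: GLP1(9-36)NH2 dose-response plus 10 or 3 μM compound. 30 min at room temperature. EC50 from a 4-parameter logistic fit.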

Assay [2] addresses T1, Glucagon-like peptide 1 receptor. Nature of the assay: Positive allosteric modulator activity at human GLP-1R expressed in PSC-HEK293 cells in presence of EC20 level of GLP1(9-36)NH2 incubated for 30 mins by HTRF cAMP assay relative to control. The class given is functional, cell-based. Summed up:
(§1)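 Thaw-and-use PSC-HEK293 cells stably expressing human GLP-1R, 2000 cells/well in HBSS/20 mM HEPES/0.1% BSA with 2 mM IBMX. Enhancer format: compound dose-response plus fixed EC20 GLP1(9-36)NH2. Shift format: GLP1(9-36)NH2 dose-response plus 10 or 3 μM compound. 30 min at room temperature. HTRF cAMP read after 1 h lysis (665/620 nm). EC50 from a 4-parameter logistic fit.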

Assay [3] shares this target. Nature of the assay: Positive allosteric modulator activity at GLP-1R in human 1.1B4 cells in presence of EC20 level of GLP1(9-36)NH2 incubated for 30 mins by HTRF cAMP assay. The class given is functional, cell-based. The note with it: read-out: EC50. Summed up:
(§2)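 Human pancreatic β-cell line 1.1B4, 20,000 cells/well cultured overnight, washed twice; compound concentration-response with fixed 10 nM GLP1(9-36)NH2, 30 min. cAMP by HTRF 665/620 ratio, normalised to buffer (1x HBSS, 0.1% BSA, 1 mM IBMX; 0%) and GLP-1(7-36)NH2 (100%); 4-parameter logistic fit.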

Assay [4] has the same target. Nature of the assay: Positive allosteric modulator activity at human GLP-1R expressed in PSC-HEK293 cells assessed as potentiation of GLP1(9-36)NH2-induced cAMP accumulation by measuring shift in EC50 of endogenous GLP1(9-36)NH2 at 10 uM incubated for 30 mins by HTRF cAMP assay relative to control. The assay is classed as functional, cell-based. In short, it runs like this: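 Thawed frozen PSC-HEK293 cells stably expressing human GLP-1R, 2000 cells/well in HBSS/20 mM HEPES/0.1% BSA with 2 mM IBMX. Shift format: GLP1(9-36)NH2 dose-response with compound fixed at 10 or 3 µM; 30 min room temperature; cAMP by HTRF (665/620 nm ratio) after 1 h with lysis reagents; 4-parameter logistic fit; EC50 shift factor derived.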
On the technique in general: Changes in cAMP serve as a functional read-out for many G protein-coupled receptors.

For assay [5] the target is unchanged. Nature of the assay: Positive allosteric modulator activity at human GLP-1R expressed in PSC-HEK293 cells assessed as potentiation of GLP1(9-36)NH2-induced cAMP accumulation by measuring shift in EC50 of endogenous GLP1(9-36)NH2 at 3 uM incubated for 30 mins by HTRF cAMP assay relative to control. The class given is functional, cell-based. Summed up: as §1

Assay [6] shares this target. Nature of the assay: Positive allosteric modulator activity at GLP-1R in human 1.1B4 cells in presence of EC20 level of GLP1(9-36)NH2 incubated for 30 mins by HTRF cAMP assay relative to control. The class given is functional, cell-based. Summed up: as §2
In assay [7] the target is T2, Glucagon-like peptide 1 receptor (Mus musculus) (UniProt O35659).
T2 sequence (whole entry): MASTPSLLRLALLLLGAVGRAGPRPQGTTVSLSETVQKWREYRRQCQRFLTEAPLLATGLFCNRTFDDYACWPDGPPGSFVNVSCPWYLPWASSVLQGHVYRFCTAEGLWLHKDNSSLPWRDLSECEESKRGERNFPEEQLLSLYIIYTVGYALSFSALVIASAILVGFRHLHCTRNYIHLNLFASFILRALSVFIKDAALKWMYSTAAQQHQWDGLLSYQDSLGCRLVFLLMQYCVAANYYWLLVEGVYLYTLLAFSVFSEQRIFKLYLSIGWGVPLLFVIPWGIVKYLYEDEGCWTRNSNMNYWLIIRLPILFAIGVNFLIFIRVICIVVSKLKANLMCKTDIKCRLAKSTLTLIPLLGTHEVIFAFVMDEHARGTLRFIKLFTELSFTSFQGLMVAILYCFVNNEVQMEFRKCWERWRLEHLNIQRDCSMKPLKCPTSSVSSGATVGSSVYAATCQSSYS
Nature of the assay: Positive allosteric modulator activity at GLP-1R in mouse MIN6-c4 cells assessed as effect on glucose-mediated increase in intracellular Ca2+ level by FLIPR assay relative to control. The assay is classed as functional, cell-based.

The subject of another assay is HEK293. Nature of the assay: Effect on cAMP accumulation in parental HEK293 cells incubated for 30 mins by HTRF cAMP assay. The assay is classed as functional, cell-based. The note with it: Homo sapiens.
In assay [8] the target is T1, Glucagon-like peptide 1 receptor. Nature of the assay: Activity at human GLP-1R expressed in PSC-HEK293 cells incubated for 30 mins by HTRF cAMP assay. The class given is functional, cell-based.
The target in assay [9] is Glucagon receptor (Homo sapiens) (UniProt P47871). Nature of the assay: Activity at human GCGR expressed in PSC-HEK293 cells incubated for 30 mins by HTRF cAMP assay. The class given is functional, cell-based. Background: TR-FRET usually uses a lanthanide donor and a delayed reading to cut background.
Assay [10] addresses T1, Glucagon-like peptide 1 receptor. Nature of the assay: Positive allosteric modulator activity at human GLP-1R expressed in PSC-HEK293 cells assessed as potentiation of oxyntomodulin-induced cAMP accumulation incubated for 30 mins by HTRF cAMP assay relative to control. The assay is classed as functional, cell-based. In short, it runs like this:
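Counterscreen in HEK293 cells with recombinant receptor, 2000 cells/well, 2 mM IBMX, 30 min at room temperature. Compound tested with 10 nM oxyntomodulin (GLP-1R cells) or with GLP-1(9-36)NH2 in glucagon-receptor-overexpressing cells. cAMP read by HTRF at 665/620 nm.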

Assay [11] addresses Glucagon receptor (Homo sapiens) (UniProt P47871). Nature of the assay: Positive allosteric modulator activity at human GCGR expressed in PSC-HEK293 cells assessed as potentiation of GLP-1(9-36)NH2-induced cAMP accumulation incubated for 30 mins by HTRF cAMP assay relative to control. The assay is classed as functional, cell-based.
The target in assay [12] is T2, Glucagon-like peptide 1 receptor (Mus musculus). Nature of the assay: Inhibition of 15 mM glucose-mediated increase in intracellular Ca2+ level in mouse MIN6-c4 cells at 0.12 to 30 uM by FLIPR assay relative to control. The assay is classed as functional, cell-based.
The target of assay [13] is T1, Glucagon-like peptide 1 receptor. Nature of the assay: Positive allosteric modulator activity at human GLP-1R expressed in PSC-HEK293 cells assessed as potentiation of cAMP accumulation incubated for 30 mins by HTRF cAMP assay.

Sequence of Glucagon receptor (Homo sapiens) (P47871 whole entry): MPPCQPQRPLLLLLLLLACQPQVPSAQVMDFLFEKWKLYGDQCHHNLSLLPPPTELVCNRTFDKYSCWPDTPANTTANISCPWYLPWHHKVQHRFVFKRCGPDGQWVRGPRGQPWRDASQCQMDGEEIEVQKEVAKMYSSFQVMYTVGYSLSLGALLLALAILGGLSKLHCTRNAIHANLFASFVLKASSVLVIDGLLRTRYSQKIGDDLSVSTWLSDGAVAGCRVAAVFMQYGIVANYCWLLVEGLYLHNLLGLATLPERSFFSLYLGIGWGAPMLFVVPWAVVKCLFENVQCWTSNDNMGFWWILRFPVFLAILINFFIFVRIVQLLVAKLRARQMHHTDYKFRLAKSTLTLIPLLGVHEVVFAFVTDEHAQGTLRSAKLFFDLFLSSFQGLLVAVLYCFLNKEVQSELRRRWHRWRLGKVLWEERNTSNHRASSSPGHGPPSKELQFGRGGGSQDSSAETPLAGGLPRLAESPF
T1 sequence (P43220 whole entry): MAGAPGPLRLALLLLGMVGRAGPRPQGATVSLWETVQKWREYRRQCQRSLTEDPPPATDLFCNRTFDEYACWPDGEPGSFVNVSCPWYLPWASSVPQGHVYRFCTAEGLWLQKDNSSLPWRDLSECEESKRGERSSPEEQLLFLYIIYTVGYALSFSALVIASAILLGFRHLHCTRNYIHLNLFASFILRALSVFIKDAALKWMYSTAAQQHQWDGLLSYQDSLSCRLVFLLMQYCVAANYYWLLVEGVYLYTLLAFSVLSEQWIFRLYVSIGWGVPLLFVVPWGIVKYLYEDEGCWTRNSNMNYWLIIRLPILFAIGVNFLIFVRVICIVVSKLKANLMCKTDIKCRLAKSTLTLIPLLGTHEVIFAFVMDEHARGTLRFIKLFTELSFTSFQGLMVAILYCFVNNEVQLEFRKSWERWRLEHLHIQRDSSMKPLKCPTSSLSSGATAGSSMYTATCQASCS

What is called EC50 is the midpoint of the concentration-response curve. The term Emax denotes the maximal effect, on the per cent scale that the assay sets. `CC(C)(C)OC(=O)n1c2c(c3ccccc31)C[C@H]1C(=O)N3C[C@@H](CC(=O)O)C[C@H]3[C@@H]2N1C(=O)CC1CCC(F)(F)CC1`: the values for the EC50 in [1] and in assay [3] were 5 nM and 130 nM, respectively. Besides, the Emax in [2] came out at 100%; in [6] it was 102%. In addition, the Ratio EC50 amounted to 8190 in assay [4] and 2220 in assay [5]. The fold change (FC) in assay [7] is 1.2. Also, the result (with HEK293; in [8]; in assay [9]; in assay [10]; in assay [11]; in assay [13]) was inactive. Further, the inhibition entry in assay [12] is “inactive”.
Take `CC(O)CCN1C[C@H]2c3c(c4ccccc4n3C(=O)OC(C)(C)C)C[C@@H](C1=O)N2C(=O)CC1CCC(F)(F)CC1` (stereo partly drawn): the half-maximal effective concentration (EC50) in assay [1] stood at 1.5 nM; in assay [3], 40 nM. Besides, the Emax in assay [2] and in assay [6] was 100% throughout. In addition, the Ratio EC50 in assay [4] came out at 3140; in assay [5] it was 526. The fold change (FC) in assay [7] was found to be 0.9. The outcome (with HEK293; in assay [8]; in [9]; in assay [10]; in assay [11]; in assay [13]) was inactive. Further, in assay [12], the inhibition entry was “Active”.

These data come from ChEMBL document CHEMBL4354813, “Design, Synthesis, and Pharmacological Evaluation of Potent Positive Allosteric Modulators of the Glucagon-like Peptide-1 Receptor (GLP-1R)” (J Med Chem, 2020).
